Reference: ChEMBL document CHEMBL4765233, “From Lead to Drug Candidate: Optimization of 3-(Phenylethynyl)-1H-pyrazolo[3,4-d]pyrimidin-4-amine Derivatives as Agents for the Treatment of Triple Negative Breast Cancer” (J Med Chem, 2016)

How the values were obtained:
[1] = test system: MDA-MB-231; experiment: Antiproliferative activity against human MDA-MB-231 cells assessed as reduction in cell viability incubated for 72 hrs by MTT assay; assay type: functional, cell-based; conditions: MDA-MB-231, 72 h
How it was run: (§1)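 MTT viability assay. ATCC cell lines were grown in designated medium with 10% FBS at 37 °C, 5% CO2. Cells seeded at 1500−30000 per well and incubated 24 h, then exposed to compound (0−10 μg/mL) for 72 h. MTT added for 2−4 h. Formazan dissolved in DMSO (adherent) or acidified SDS overnight (suspension), absorbance read at 570 nm. Triplicates; IC50 calculated.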

[2] = test system: MDA-MB-435; experiment: Antiproliferative activity against human MDA-MB-435 cells assessed as reduction in cell viability incubated for 72 hrs by MTT assay; assay type: functional, cell-based; conditions: MDA-MB-435, 72 h; how it was run: as §1
[3] = test system: HepG2; experiment: Antiproliferative activity against human HepG2 cells assessed as reduction in cell viability incubated for 72 hrs by MTT assay; assay type: ADME, cell-based; conditions: HepG2, 72 h
[4] = test system: MDA-MB-231; experiment: Antitumor activity against human MDA-MB-231 cells xenografted in SCID mouse assessed as tumor growth inhibition at 40 mg/kg, po qd for 21 days and measured every 3 days; assay type: functional; conditions: MDA-MB-231, po, 504 h, time 21 day
How it was run: (§2)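 SCID mice (5−6 weeks) injected subcutaneously with 100 μL of cells at 5 × 10^7/mL. At 150−200 mm3 mice randomized, 6 per group. Oral compounds given in water with 25% PEG400 plus 5% DMSO; paclitaxel given 10 mg/kg/week iv. Tumor volume a×b²/2 and body weight measured every 3 days. Inhibition rate (c−d)/c×100% against vehicle control.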

[5] = Toxicity in SCID mouse xenografted with MDA-MB-231 cells assessed as change in body weight at 40 mg/kg, po qd for 21 days and measured every 3 days; assay type: organism-based; conditions: in vivo, 504 h, dose 40 mg/kg/day, time 21 day
How it was run: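 Exponential-phase cells washed and injected subcutaneously (5 × 10^6 cells in 100 μL) into 5–6-week SCID mice. At 150–200 mm3, mice randomised to groups of 6. Oral dosing daily in water with 25% PEG400 and 5% DMSO; paclitaxel 10 mg/kg weekly by tail vein. Body weight measured every 3 days and side effects checked daily.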

[6] = Toxicity in SCID mouse xenografted with MDA-MB-231 cells assessed as animal death at 40 mg/kg, po qd for 21 days; assay type: organism-based; conditions: in vivo, dose 40 mg/kg/day, time 21 day, read-out: Activity
How it was run: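 SCID mice aged 5–6 weeks were injected subcutaneously with 100 μL of MDA-MB-231 cells resuspended at 5 × 10^7 per mL. When tumours reached 150–200 mm3, mice were randomised into groups of 3 or 6. Dosing was oral and daily, in sterile water with 25% PEG400 plus 5% DMSO. Side effects were checked daily and body weight every 3 days.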

[7] = test system: MDA-MB-231; experiment: Antitumor activity against human MDA-MB-231 cells xenografted in SCID mouse assessed as tumor growth inhibition at 40 mg/kg, po qd for 15 days and measured every 3 days; assay type: functional; conditions: MDA-MB-231, po, 360 h, time 15 day; how it was run: as §2
[8] = Toxicity in SCID mouse xenografted with MDA-MB-231 cells assessed as change in body weight at 40 mg/kg, po qd for 15 days and measured every 3 days; assay type: organism-based; conditions: in vivo, 360 h, dose 40 mg/kg/day, time 15 day
[9] = Toxicity in SCID mouse xenografted with MDA-MB-231 cells assessed as animal death at 40 mg/kg, po qd for 15 days; assay type: organism-based; conditions: in vivo, dose 40 mg/kg/day, time 15 day, read-out: Activity

IC50 [1]	IC50 [2]	IC50 [3]	SMILES	inhibition in vivo at 40 mg/kg/day [4]	Activity [5]	mortality at 504 h [6]	inhibition in vivo at 40 mg/kg/day [7]	Activity [8]	mortality at 360 h [9]
41 nM	115 nM	3500 nM	Cc1ccc(C(=O)Nc2cccc(C(F)(F)F)c2)cc1C#Cc1nn(CC2CCN(C)C2)c2ncnc(N)c12 (configuration not stated)	–	–	–	–	–	–
324 nM	80 nM	> 10000 nM	Cc1ccc(NC(=O)c2cc(C(C)(C)C)nn2C)cc1C#Cc1nn(C2CCN(C)CC2)c2ncnc(N)c12	–	–	–	–	–	–
1350 nM	557 nM	6200 nM	CN1CCC(n2nc(C#Cc3cccc(NC(=O)Nc4cccc(C(F)(F)F)c4)c3)c3c(N)ncnc32)CC1	–	–	–	–	–	–
284 nM	183 nM	> 10000 nM	Cc1ccc(NC(=O)c2ccnc(C(F)(F)F)c2)cc1C#Cc1nn(C2CCN(C)CC2)c2ncnc(N)c12	–	–	–	–	–	–
75 nM	93 nM	> 10000 nM	Cc1ccc(NC(=O)c2cccc(OC(F)(F)F)c2)cc1C#Cc1nn(C2CCN(C)CC2)c2ncnc(N)c12	–	–	–	–	–	–
133 nM	422 nM	> 10000 nM	Cc1cccc(C(=O)Nc2ccc(C)c(C#Cc3nn(C4CCN(C)CC4)c4ncnc(N)c34)c2)c1	–	–	–	–	–	–
30 nM	12 nM	4400 nM	Cc1ccc(NC(=O)c2cccc(C(C)(C)C)c2)cc1C#Cc1nn([C@H]2CC[C@H](O)CC2)c2ncnc(N)c12	–	–	–	–	–	–
671 nM	1430 nM	> 10000 nM	Cc1ccc(NC(=O)c2cc(F)cc(C(F)(F)F)c2)cc1C#Cc1nn(C2CCN(C)CC2)c2ncnc(N)c12	–	–	–	–	–	–
201 nM	117 nM	2700 nM	Cc1ccc(NC(=O)c2cc(C(F)(F)F)ccc2F)cc1C#Cc1nn(C2CCN(C)CC2)c2ncnc(N)c12	–	–	–	–	–	–
947 nM	334 nM	> 10000 nM	CN1CCC(n2nc(C#Cc3cc(NC(=O)Nc4cccc(C(F)(F)F)c4)ccc3Cl)c3c(N)ncnc32)CC1	–	–	–	–	–	–
296 nM	273 nM	> 10000 nM	Cc1ccc(NC(=O)c2cccc(C(F)(F)F)c2F)cc1C#Cc1nn(C2CCN(C)CC2)c2ncnc(N)c12	–	–	–	–	–	–
70 nM	55 nM	3100 nM	Cc1ccc(C(=O)Nc2cccc(C(F)(F)F)c2)cc1C#Cc1nn(CC2CCN(C)CC2)c2ncnc(N)c12	–	–	–	–	–	–
1690 nM	343 nM	> 10000 nM	CN1CCC(n2nc(C#Cc3cccc(C(=O)Nc4cccc(C(F)(F)F)c4)c3)c3c(N)ncnc32)CC1	–	–	–	–	–	–
515 nM	90 nM	> 10000 nM	Cc1ccc(NC(=O)Nc2cccc(C(F)(F)F)c2)cc1C#Cc1nn(C2CCN(C)CC2)c2ncnc(N)c12	–	–	–	–	–	–
85 nM	63 nM	2600 nM	Cc1ccc(NC(=O)c2cc(Cl)cc(C(F)(F)F)c2)cc1C#Cc1nn(C2CCN(C)CC2)c2ncnc(N)c12	–	–	–	–	–	–
188 nM	82 nM	> 10000 nM	Cc1ccc(NC(=O)c2cc(C(C)(C)C)on2)cc1C#Cc1nn(C2CCN(C)CC2)c2ncnc(N)c12	–	–	–	–	–	–
854 nM	5140 nM	> 10000 nM	Cc1ccc(NC(=O)c2ccc(C(F)(F)F)cc2)cc1C#Cc1nn(C2CCN(C)CC2)c2ncnc(N)c12	–	–	–	–	–	–
59 nM	20 nM	> 10000 nM	Cc1ccc(NC(=O)c2cccc(C(C)(C)C)c2)cc1C#Cc1nn(C2CCN(C)CC2)c2ncnc(N)c12	–	–	–	–	–	–

IC50 [1]	IC50 [2]	IC50 [3]	SMILES	inhibition in vivo at 40 mg/kg/day [4]	Activity [5]	mortality at 504 h [6]	inhibition in vivo at 40 mg/kg/day [7]	Activity [8]	mortality at 360 h [9]
597 nM	140 nM	6000 nM	CN1CCC(n2nc(C#Cc3cccc(NC(=O)c4cccc(C(F)(F)F)c4)c3)c3c(N)ncnc32)CC1	–	–	–	–	–	–
23 nM	319 nM	> 10000 nM	Cc1ccc(NC(=O)c2ccc(Cl)c(C(F)(F)F)c2)cc1C#Cc1nn(C[C@@H](C)CO)c2ncnc(N)c12	–	–	–	–	–	–
101 nM	285 nM	> 10000 nM	COc1cccc(C(=O)Nc2ccc(C)c(C#Cc3nn(C4CCN(C)CC4)c4ncnc(N)c34)c2)c1	–	–	–	–	–	–
749 nM	135 nM	> 10000 nM	CN1CCC(n2nc(C#Cc3cc(C(=O)Nc4cccc(C(F)(F)F)c4)ccc3Cl)c3c(N)ncnc32)CC1	–	–	–	–	–	–
51 nM	94 nM	7100 nM	Cc1ccc(NC(=O)c2cc(C(F)(F)F)cc(C(F)(F)F)c2)cc1C#Cc1nn(C2CCN(C)CC2)c2ncnc(N)c12	–	–	–	–	–	–
509 nM	2470 nM	> 10000 nM	Cc1ccc(NC(=O)c2cccc(C(F)(F)F)n2)cc1C#Cc1nn(C2CCN(C)CC2)c2ncnc(N)c12	–	–	–	–	–	–
48 nM	123 nM	8300 nM	Cc1ccc(NC(=O)c2ccc(C)c(C(F)(F)F)c2)cc1C#Cc1nn(C[C@@H](C)CO)c2ncnc(N)c12	–	–	–	–	–	–
167 nM	65 nM	> 10000 nM	Cc1ccc(NC(=O)c2cncc(C(F)(F)F)c2)cc1C#Cc1nn(C2CCN(C)CC2)c2ncnc(N)c12	–	–	–	–	–	–
13 nM	44 nM	4600 nM	Cc1ccc(C(=O)Nc2cccc(C(F)(F)F)c2)cc1C#Cc1nn([C@@H]2CCN(C)C2)c2ncnc(N)c12	–	–	–	–	–	–
34 nM	73 nM	> 10000 nM	Cc1ccc(NC(=O)c2cnc(C(C)(C)C)s2)cc1C#Cc1nn(C[C@@H](C)CO)c2ncnc(N)c12	–	–	–	–	–	–
523 nM	621 nM	> 10000 nM	Cc1ccc(NC(=O)c2ccc(F)c(C(F)(F)F)c2)cc1C#Cc1nn(C2CCN(C)CC2)c2ncnc(N)c12	–	–	–	–	–	–
947 nM	195 nM	> 10000 nM	CN1CCC(n2nc(C#Cc3cc(NC(=O)c4cccc(C(F)(F)F)c4)ccc3Cl)c3c(N)ncnc32)CC1	–	–	–	–	–	–
1880 nM	3380 nM	> 10000 nM	Cc1ccc(NC(=O)c2cc(C(F)(F)F)cc(Cl)c2F)cc1C#Cc1nn(C2CCN(C)CC2)c2ncnc(N)c12	–	–	–	–	–	–
812 nM	2070 nM	> 10000 nM	Cc1ccc(NC(=O)c2cccc(F)c2)cc1C#Cc1nn(C2CCN(C)CC2)c2ncnc(N)c12	–	–	–	–	–	–
360 nM	238 nM	> 10000 nM	CCn1nc(C#Cc2cc(C(=O)Nc3cccc(C(F)(F)F)c3)ccc2C)c2c(N)ncnc21	–	–	–	–	–	–
60 nM	733 nM	9200 nM	Cc1ccc(NC(=O)c2cccc(Cl)c2)cc1C#Cc1nn(C2CCN(C)CC2)c2ncnc(N)c12	–	–	–	–	–	–
1360 nM	8900 nM	> 10000 nM	COc1ccc(C(=O)Nc2ccc(C)c(C#Cc3nn(C4CCN(C)CC4)c4ncnc(N)c34)c2)cc1	–	–	–	–	–	–

SMILES	IC50 [1]	IC50 [2]	IC50 [3]	inhibition in vivo at 40 mg/kg/day [4]	Activity [5]	mortality at 504 h [6]	inhibition in vivo at 40 mg/kg/day [7]	Activity [8]	mortality at 360 h [9]
Cc1ccc(NC(=O)c2ccc(Cl)c(C(F)(F)F)c2)cc1C#Cc1nn(C2CCN(C)CC2)c2ncnc(N)c12	31 nM	27 nM	> 10000 nM	70.5%	-6.7%	0%	–	–	–
Cc1ccc(NC(=O)c2cccc(C(F)(F)F)c2)cc1C#Cc1nn(CC2CCN(C)C2)c2ncnc(N)c12 (configuration not stated)	–	–	4700 nM	–	–	–	–	–	–
Cc1ccc(NC(=O)c2cccc(C(F)(F)F)c2)cc1C#Cc1nn([C@@H]2CCN(C)C2)c2ncnc(N)c12	–	–	6600 nM	–	–	–	–	–	–
COc1ccc(C(=O)Nc2ccc(C)c(C#Cc3nn(C4CCN(C)CC4)c4ncnc(N)c34)c2)cc1C(F)(F)F	24 nM	832 nM	2200 nM	–	–	0%	–	–	–
Cc1ccc(NC(=O)c2ccc(C)c(C(F)(F)F)c2)cc1C#Cc1nn(C2CCN(C)CC2)c2ncnc(N)c12	44 nM	40 nM	> 10000 nM	69.8%	-4.5%	0%	–	–	–
Cc1ccc(NC(=O)c2ccc(Cl)cc2)cc1C#Cc1nn(C2CCN(C)CC2)c2ncnc(N)c12	33 nM	111 nM	7600 nM	90.1%	-16%	0%	–	–	–
Cc1ccc(C(=O)Nc2cccc(C(F)(F)F)c2)cc1C#Cc1nn(C2CCN(C)CC2)c2ncnc(N)c12	9 nM	170 nM	7700 nM	–	–	–	91.2%	-13.2%	0%
Cc1ccc(NC(=O)c2cccc(C(F)(F)F)c2)cc1C#Cc1nn(CC2CCN(C)CC2)c2ncnc(N)c12	–	–	3200 nM	–	–	–	–	–	–
Cc1ccc(NC(=O)c2cnc(C(C)(C)C)s2)cc1C#Cc1nn(C2CCN(C)CC2)c2ncnc(N)c12	78 nM	20 nM	> 10000 nM	87%	-5.3%	0%	–	–	–
